ChEMBL document CHEMBL1124262, “Cardiotonic agents. Synthesis and inotropic activity of a series of isoquinolin-3-ol derivatives” (J Med Chem, 1988)

Key:
[1] = system: Canis familiaris; assay: 50% increase in contractile force in one to three anesthetized dogs administered intravenously; type: functional; settings: Canis lupus familiaris, iv
Procedure, shortened: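 Anesthetized dogs (one to three). Compound is infused iv in three to four stepwise increasing doses, each over 5 min once the previous effect has peaked. Contractile force is recorded with a Walton Brodie strain gauge on the right ventricle. The dose (μg/kg) giving a 50% rise over control CF is read from the dose-response curve, graphically (n < 3) or by linear regression (n ≥ 3).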

[2] = system: Canis familiaris; assay: Change in heart rate of anaesthetized, open chest dogs following 0.875 mg/kg i.v. administration.; type: functional, Canis lupus familiaris; settings: route intravenous
Procedure, shortened: (§1)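 Anesthetized open-chest dogs, one drug per animal. Compound is in DMF diluted to 10% in saline, or given as the HCl salt in saline. It is infused into the femoral vein by pump at 0.58-2.2 mL/min in 3-4 stepwise cumulative doses, each over 5 min after the prior peak. Readings are CF by right-ventricle strain gauge, dP/dtmax by Millar LV catheter, HR by cardiotachometer and MAP from femoral artery, as % change from predrug control.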

[3] = molecular target: Phosphodiesterase 3 (Homo sapiens, UniProt Q14432+Q13370); assay: Inhibition of phosphodiesterase fraction III in anesthetized open chest dogs; type: functional, Canis lupus familiaris; settings: target entry is the homologue from another species
Procedure, shortened: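 Enzyme is dog heart PDE-III, the third DEAE-cellulose fraction eluted at 800 mM sodium acetate. Compounds are tested at 0.01–1000 μM with 0.25 μM cAMP containing [³H]cAMP, in 0.05 M Tris-HCl pH 7.4 with 5 mM MgCl2. The reaction is stopped by heat, then snake venom converts product to adenosine. [³H]adenosine is counted by scintillation after Dowex separation. IC50 comes from ≥2 determinations, each in duplicate.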

[4] = system: Canis familiaris; assay: Change in left ventricular pressure of anaesthetized, open chest dogs following 0.875 mg/kg i.v. administration.; type: functional, Canis lupus familiaris, Heart left ventricle; settings: route intravenous; procedure, shortened: as §1
[5] = system: Canis familiaris; assay: Percent change in mean arterial blood pressure (MAP) in anesthetized open chest dogs iv administration at 0.8750 mg/kg; type: functional, Canis lupus familiaris; settings: dose 0.875 mg/kg; procedure, shortened: as §1
[6] = system: Canis familiaris; assay: Change in heart contractile force of anaesthetized, open chest dogs following 0.875 mg/kg i.v. administration.; type: functional, Canis lupus familiaris; settings: route intravenous; procedure, shortened: as §1
[7] = system: Canis familiaris; assay: Percent change in left ventricular pressure (dP/dtmax) in anesthetized dog after iv administration at 1.875 mg/kg; type: functional, Canis lupus familiaris, Heart left ventricle; procedure, shortened: as §1
[8] = system: Canis familiaris; assay: Percent change in mean arterial blood pressure (MAP) in anesthetized open chest dogs iv administration at 1.875 mg/kg; type: functional, Canis lupus familiaris; procedure, shortened: as §1
[9] = system: Canis familiaris; assay: Percent change in heart rate (HR) in anesthetized open chest dogs after a iv dose of 1.875 mg/kg; type: functional, Canis lupus familiaris; procedure, shortened: as §1
[10] = system: Canis familiaris; assay: Percent increase in contractile force (CF) in anesthetized open-chest dogs iv administration of 1.875 mg/kg; type: functional, Canis lupus familiaris
Procedure, shortened: (§2)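 Anesthetized open-chest dogs. After a right thoracotomy, contractile force was recorded by a Walton Brodie strain gauge sutured to the right ventricle at 100 g baseline tension. Compound was given iv by infusion pump into a femoral vein, one drug per animal, in three to four stepwise increasing doses. Each dose ran over 5 min, starting once the previous dose's effect peaked. Values are % increase over predrug control vs cumulative mg/kg dose.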

[11] = system: Canis familiaris; assay: Percent change in mean arterial blood pressure (MAP) in anesthetized open chest dogs iv administration at 0.050 mg/kg; type: functional, Canis lupus familiaris; settings: dose 0.05 mg/kg; procedure, shortened: as §1
[12] = system: Canis familiaris; assay: Percent increase in contractile force (CF) in anesthetized open-chest dogs iv administration of 0.050 mg/kg; type: functional, Canis lupus familiaris; settings: dose 0.05 mg/kg; procedure, shortened: as §1
[13] = system: Canis familiaris; assay: Percent change in left ventricular pressure (dP/dtmax) in anesthetized dog after iv administration at 0.05 mg/kg; type: functional, Canis lupus familiaris, Heart left ventricle; procedure, shortened: as §1
[14] = system: Canis familiaris; assay: Percent change in heart rate (HR) in anesthetized open chest dogs after a iv dose of 0.05 mg/kg; type: functional, Canis lupus familiaris; procedure, shortened: as §1
[15] = system: Canis familiaris; assay: Percent change in mean arterial blood pressure (MAP) in anesthetized open chest dogs iv administration at 0.875 mg/kg; type: functional, Canis lupus familiaris; procedure, shortened: as §1
[16] = system: Canis familiaris; assay: Percent change in mean arterial blood pressure (MAP) in anesthetized open chest dogs iv administration at 0.025 mg/kg; type: functional, Canis lupus familiaris; procedure, shortened: as §1
[17] = system: Canis familiaris; assay: Percent increase in contractile force (CF) in anesthetized open-chest dogs iv administration of 0.025 mg/kg; type: functional, Canis lupus familiaris; procedure, shortened: as §1
[18] = system: Canis familiaris; assay: Contractile force in anesthetized open chest dogs id administration at 1.00 mg/kg; type: functional, Canis lupus familiaris; settings: route intraduodenal
Procedure, shortened: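 Anesthetized open-chest dogs. A 10-mL bolus is injected into the duodenum through a catheter placed 2 cm distal to the pylorus. Contractile force is measured with a Walton Brodie strain gauge sutured to the right ventricle, at a baseline tension of 100 g, and monitored continuously. Results are given as % increase from predrug control against cumulative dose.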

[19] = system: Canis familiaris; assay: Percent change in left ventricular pressure (dP/dtmax) in anesthetized dog after iv administration at 0.025 mg/kg; type: functional, Canis lupus familiaris, Heart left ventricle; procedure, shortened: as §1
[20] = system: Canis familiaris; assay: Percent change in mean arterial blood pressure (MAP) in anesthetized open chest dogs iv administration at 1 mg/kg; type: functional, Canis lupus familiaris; procedure, shortened: as §1
[21] = system: Canis familiaris; assay: Percent change in heart rate (HR) in anesthetized open chest dogs after a iv dose of 0.025 mg/kg; type: functional, Canis lupus familiaris; procedure, shortened: as §1
[22] = system: Canis familiaris; assay: Percent increase in left ventricular pressure (dP/dtmax) of anesthetized dog after id administration at 1 mg/kg; type: functional, Canis lupus familiaris, Heart left ventricle; settings: route intraduodenal
Procedure, shortened: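 Anesthetized open-chest dogs. Left ventricular pressure was measured by Millar catheter and dP/dtmax derived. Compound was given as a 10-mL bolus into the duodenum through a catheter placed 2 cm distal to the pylorus via flank incision. Dissolved in DMF diluted to 10% in saline, or as HCl salt in saline. Response is % change over predrug control, monitored continuously.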

[23] = system: Canis familiaris; assay: Percent change in heart rate (HR) in anesthetized open chest dogs after a iv dose of 1 mg/kg; type: functional, Canis lupus familiaris; procedure, shortened: as §1
[24] = system: Canis familiaris; assay: Percent change in mean arterial blood pressure (MAP) in anesthetized open chest dogs iv administration at 0.3750 mg/kg; type: functional, Canis lupus familiaris; settings: dose 0.375 mg/kg; procedure, shortened: as §1
[25] = system: Canis familiaris; assay: Percent change in left ventricular pressure (dP/dtmax) in anesthetized dog after iv administration at 0.375 mg/kg; type: functional, Canis lupus familiaris, Heart left ventricle; procedure, shortened: as §1
[26] = system: Canis familiaris; assay: Percent change in heart rate (HR) in anesthetized open chest dogs after a iv dose of 0.375 mg/kg; type: functional, Canis lupus familiaris; procedure, shortened: as §1
[27] = system: Canis familiaris; assay: Percent increase in contractile force (CF) in anesthetized open-chest dogs iv administration of 0.375 mg/kg; type: functional, Canis lupus familiaris; procedure, shortened: as §2

IC50 [3] [µM] | SMILES | ED50 [1] [mg/kg] | Change [2] [%] | Increase [4] [%] | Change [5] [%] | Increase [6] [%] | other results
10 | Br.COc1cc2c(C)nc(O)c(Br)c2cc1OC | 0.185 | 26 | 25 | -40 | 128 | 
62 | COc1cc2c(C)nc(O)c(Cl)c2cc1OC | 0.12 | 29 | 88 | 1 | 89 | 
37 | CCCCOc1cc2c(C)nc(O)cc2cc1OC | 0.13 | 26 | 58 | -18 | 182 | 
 | COc1cc2c(C)nc(O)c(CCC(=O)N(C)C)c2cc1OC |  |  |  |  |  | Increase [7]: -5%; Change [8]: -14%; Change [9]: -2%; Increase [10]: 16%
 | COc1ccc2c(C)nc(O)cc2c1OC |  |  |  |  | 28 | Increase [7]: 13%; Change [8]: 1%; Change [9]: 3%
 | CCc1nc(O)c(CCC(=O)OC)c2cc(OC)c(OC)cc12 |  | 10 | 33 | -3 | 47 | 
 | CCCc1nc(O)c(CCC(=O)OC)c2cc(OC)c(OC)cc12 |  | 2 |  |  |  | Increase [7]: 19%; Change [8]: -4%; Increase [10]: 17%
7 | COc1cc2c(C)nc(O)c(C(C)C)c2cc1OC | 0.025 |  |  |  |  | Change [11]: -5%; Increase [12]: 76%; Increase [13]: 54%; Change [14]: 6%
 | COc1cc2c(C)nc(O)c(CCC(N)=O)c2cc1OC |  |  |  |  |  | Increase [7]: 29%; Change [8]: -9%; Change [9]: 11%; Increase [10]: 49%
2 | CCOc1cc2c(C)nc(O)c(CC)c2cc1OC | 0.02 | 26 | 6 | -46 | 118 | 
 | COc1cc2cc(O)nc(C)c2c(OC)c1OC |  | 13 | 45 |  | 76 | Change [15]: -2%
 | CCOc1cc2c(C)nc(O)cc2cc1OC |  | 22 | 88 |  | 197 | Change [15]: -10%
2 | CCc1c(O)nc(C)c2cc(OC)c(OC)cc12 | 0.012 |  |  |  |  | Change [16]: -12%; Increase [17]: 143%; Increase [18]: 132%; Increase [19]: 98%; Change [20]: -22%; Change [21]: 13%; Increase [22]: 92%; Change [23]: 22%
 | COC(=O)Cc1c(O)nc(C)c2cc(OC)c(OC)cc12 |  | 6 | 28 | -1 | 42 | 
 | CCOC(=O)CCc1c(O)nc(C)c2cc(OC)c(OC)cc12 |  | 8 | 20 | -4 | 60 | 
 | COc1cc2c(C)nc(O)c(CC(C)C)c2cc1OC |  |  |  |  |  | Increase [7]: 25%; Change [8]: -6%; Change [9]: 10%; Increase [10]: 39%
 | COC(=O)Oc1cc2cc(OC)c(OC)cc2c(C)n1 |  |  |  |  |  | Change [24]: -8%; Increase [25]: 66%; Change [26]: 19%; Increase [27]: 119%
